Hits are enriched below; roughly 2.4% of the tested compounds scored in any of these assays.
LANA-H2B inh = blocks KSHV LANA binding to histone H2A/H2B; actives 0.6% (n = 320,000); cell-free LANA-H2A/H2B peptide, fluorescence polarization; inhibition, % (concentration not given with the values); Q9QR71; in the data active = inhibition mostly above about 10%, no sharp cut-off; inactive = mostly below about 6.7%
MEX-5 binding = C. elegans MEX-5 TCR-2 RNA binding activity | Q9XUB2 | actives 0.38% (n = 300,000) | AID 1832 | MEX-5/FITC-TCR2 RNA binding, fluorescence polarization; hits give low values | activity score (negative = inhibition of binding), % at 10 µM;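 active = inhibition past about -25% in most replicates, and total fluorescence under double the plate's negative control median, limit read from the data; inconclusive = replicates evenly split on the limit, or fluorescence at least double controls; inactive = too little inhibition in most replicates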;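 note: 0% = DMSO and -100% = 5 µM competing unlabeled TCR2 RNA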
Runt-SMMHC FRET = blocks binding of human RUNX1 Runt domain to CBFb-SMMHC; actives 0.74% (n = 220,000); Q01196+Q13951; Cerulean-Runt/Venus-CBFb-SMMHC FRET ratio 530/480, 1 h; inhibition, % at 20 µM; AID 1434;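 active = mean inhibition across duplicate retests at 20 µM reaching about 50%, limit read from the data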;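 note: 0% = DMSO wells and 100% = wells with excess untagged CBFb-SMMHC; inhibitors lower the FRET ratio by blocking Runt binding to CBFb-SMMHC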
Runt-CBFb FRET = inhibitors of human RUNX1 Runt domain binding to CBFb; Cerulean-Runt/Venus-CBFb FRET ratio 530/480, 1 h; inhibition, % at 20 µM; actives 0.46% (n = 220,000); AID 1496;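 active = inhibition over about 50% at 20 µM in the single-dose screen, limit read from the data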;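 note: 0% = DMSO wells and 100% = excess unlabeled CBFb competitor control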
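Doses: 20 µM compound in 1% DMSO | Material: Cerulean-labeled Runt domain protein | Amount: Each fluorescent fusion protein 100 nM | Schedule: Two 1 h room-temperature incubations shielded from light | Measured by: FRET fluorescence | Evaluation: Loss of energy transfer signal | Controls: Unlabeled CBFb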
RanGTP-Impb inh = inhibitors of RanGTP-importin-beta interaction, primary screen, biochemical, FRET, CFP-Ran, YFP-importin-beta, homogeneous. cell-free CFP-Ran/YFP-importin-beta FRET ratio. inhibition, % (concentration not given with the values). actives 1.1% (n = 300,000). AID 2216;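 active = more than half of the replicate wells show a fall in the fluorescence ratio signal beyond about 16%, limit read from the data, passing the limit was not always enough; inconclusive = exactly half of the replicate wells pass the set limit; inactive = fewer than half of replicates pass the limit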;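 note: 0% = DMSO wells and 100% = Ran loaded with GDP instead of GTP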
EBV gp42 inh = EBV gp42 inhibition; Q1HVG2; actives 0.42% (n = 220,000); Fluorescence polarization binding assay, mP read-out; inhibition, % (tested at 21.74 µM); in the data active = inhibition above about 50%
* = called active by the depositor; i = inactive; ? = inconclusive; nt = no result given; + = active, no number; ! = not confirmed by another sample.

SMILES	LANA-H2B inh	MEX-5 binding	Runt-SMMHC FRET	Runt-CBFb FRET	RanGTP-Impb inh	EBV gp42 inh
CN1CCc2c(sc3c2C(=O)NC(c2cn(Cc4ccccc4)c4ccccc24)N3)C1 (configuration not stated)	-43.3	-2.3	70.1*	63.2*	59.6*	-2.5
CC1(C)C(=O)Nc2ccccc2N1C(=O)COC(=O)c1cc([N+](=O)[O-])ccc1N	10.6	2.1	3.3	0.5	7.1	5.1
CCOC(=O)c1cc(C#N)c(SCC(=O)c2cc(C#N)c(SC)nc2C)[nH]c1=O	4.2	-4.9	35.5	15.7	60.4*	22.3
CCOC(=O)Cn1c(C)nc2ccccc21	-1.7	-4.2	2.5	-1.2	?	9.5
COc1ccccc1-c1cc(C(=O)NCCCN2CCOCC2)no1	5.5	-0.2	nt	nt	2.0	nt
Cc1cccn2c(=O)c3cc(C(=O)NCc4ccco4)c(=N)n(CCOCCO)c3nc12	1.7	-7.6	nt	nt	154.7*	74.7*
CCOC(=O)C1=CN(C)C=C(C(=O)OCC)C1c1ccsc1	-6.6	-2.5	98.7*	121.9*	52.7*	-21.3
COc1ccc(S(=O)(=O)Nc2ccc(-n3cnnn3)cc2)cc1[N+](=O)[O-]	-0.2	nt	nt	nt	nt	nt
CCOC(=O)N1CCN(C(=O)/C=C/c2ccc(C(C)(C)C)cc2)CC1	37.5*	1.1	nt	nt	27.7*	nt
CCc1oc2ccccc2c1C(=O)c1cc(Br)c(O)c(Br)c1	22.0*!	-5.5	-0.7	1.3	5.8	-6.4
COC(=O)c1cc(CNC(=O)c2ccc(N3CCCC3)c([N+](=O)[O-])c2)ccc1OC	2.0	2.0	nt	nt	-5.6	nt
C=CCN1C(=O)c2ccc(C(=O)N(C)CC(=O)Nc3ccc(OCC)c(OCC)c3)cc2C1=O	nt	-0.5	nt	nt	-4.7	nt
Nc1ccc(Nc2nc(-c3cc4ccccc4oc3=O)cs2)cc1	5.4	-0.4	nt	nt	2.4	-9.1
COc1ccc(Cn2c(N)c(S(=O)(=O)c3cccs3)c3nc4ccccc4nc32)cc1	1.5	0.0	4.7	-2.5	nt	10.5
COC/C=C/C1=CC2=CC(=O)C(C)(OC(=O)c3cnc4ccccc4n3)C(=O)C2=CN1CCN1CCOCC1 (configuration not stated)	17.8*	1.1	-5.3	-1.6	-0.3	-10.5
O=C(N/N=C\c1c(O)ccc2ccccc12)c1ccc(S(=O)(=O)N2CCCCC2)cc1	24.4*	0.5	-176.0	-224.6	-7.7	-121.8
O=S(=O)(c1cnc[nH]1)N1CCN(c2ccc(F)cc2)CC1	110.8*	-2.5	-5.1	2.4	0.4	-9.9
O=C(Nc1ccccn1)c1cccs1	3.6	0.8	-8.8	1.4	2.6	-8.9
O=C(CNC(=O)N1CC(=O)Nc2ccccc21)NCCc1ccc(Cl)cc1	16.7*	1.3	nt	nt	1.4	nt
O=C(Nc1ccc(-n2cnnn2)cc1)C1CCCCC1	13.3*	-0.9	-4.0	1.4	-1.6	-16.7
COc1ccc(Nc2nc3ccccc3c(=O)[nH]2)cc1	21.5*	0.4	3.5	0.4	-0.7	-0.4
O=C(O)c1ccc(N/N=C/c2ccc(-c3ccccc3Cl)o2)cc1	9.6	-3.1	81.2*	45.6	54.2*	-4.1
CCc1cc(Cn2nc(-c3ccccc3)cc2C(=O)O)on1	-2.3	-2.7	nt	nt	1.3	nt
COc1ccc(C(CNC(=O)c2ccc(C)c(S(=O)(=O)Nc3ccccc3OC)c2)N2CCCC2)cc1 (configuration not stated)	-0.3	-1.2	nt	nt	-1.3	nt
Cc1cc(O)c(C=Nc2ccc(Cl)cn2)c(=O)o1	-2.5	-0.1	-7.7	2.2	-3.0	-2.4
SMILES	LANA-H2B inh	MEX-5 binding	Runt-SMMHC FRET	Runt-CBFb FRET	RanGTP-Impb inh	EBV gp42 inh
COC(=O)CCC(=O)OC1(C)C(=O)C=C2C=C(C3CC3)OC=C2C1=O (configuration not stated)	6.0	-41.7*	nt	nt	-7.1	nt
COc1cc(/C=C2\C(=N)N3N=C(S(C)(=O)=O)SC3=NC2=O)ccc1OC(=O)c1ccco1	-9.9	2.2	nt	nt	0.0	nt
CCN(CC)c1ccc(/C=C(\C#N)C(N)=O)cc1	nt	nt	63.0*	29.4	nt	-96.7
C=C[C@@H]1c2ccccc2N(S(=O)(=O)c2ccc(C)cc2)[C@H](c2ccc(C(=O)OC)cc2)C1(C#N)C#N	-2.1	nt	nt	nt	nt	nt
CCN(CC)c1ccc(/C=C(/C#N)c2nc3ccccc3[nH]2)c(OC(C)C)c1	4.2	-33.0*	-270.7	-98.0	-58.6	48.0
CSc1ccc(C2C(C(=O)c3ccco3)=C(O)C(=O)N2c2nnc(SC)s2)cc1 (configuration not stated)	9.5	-59.3*	nt	nt	-6.6	nt
NC(=Nc1ccc(Br)cc1)c1ccccc1	0.4	-2.8	nt	nt	4.4	nt
N#Cc1c(N)n(-c2ccc(O)cc2)c2nc3ccccc3nc12	0.5	0.0	12.1	4.2	?	-11.1
Cc1ccc(Nc2[nH]c(=O)c3ccccc3c2C(=O)c2ccccc2)cc1	3.2	2.2	nt	nt	27.4*	nt
COc1ccc(C2CC(c3ccc(Cl)cc3Cl)n3nc(N)nc3N2)cc1 (configuration not stated)	-4.0	0.2	-7.4	nt	4.3	4.7
O=C1CCCC2=C1Sc1ccccc1N2	0.1	-7.5	-24.2	6.3	-0.1	65.3*
CN1CCN(C2=CC3=CC(=C(C#N)C#N)CCC3CC2)CC1 (configuration not stated)	nt	nt	88.4*	-27.3	nt	-52.9
COc1ccccc1N(C)S(=O)(=O)c1ccc(Cl)c(C(=O)Nc2cccc(C)n2)c1	3.3	0.1	nt	nt	7.9	nt
COc1ccc(N(C(=O)CCl)C(C)(C(=O)Nc2c(C)cccc2C)c2ccccn2)cc1 (configuration not stated)	-5.0	-30.4*	-19.0	-12.2	-55.2	-16.9
CCOC(=O)c1c(NC(=S)NCc2ccccc2)sc2c1CCN(C(=O)OCC)C2	9.1	2.4	-1.9	1.1	4.1	-18.0
COc1cccc(/C=C2\SC(=S)N(C(C)C(=O)NC3C=CS(=O)(=O)C3)C2=O)c1 (configuration not stated)	27.5*	-3.3	nt	nt	-3.9	nt
Cc1ccccc1N/C(=C(/C(Cl)=C(Cl)Cl)[N+](=O)[O-])n1nnc2ccccc21	5.2	-0.3	-2.1	-2.4	7.1	-5.5
CCOc1ccccc1OCCCC(=O)Nc1ccc(Cl)c(S(=O)(=O)N2CCOCC2)c1	29.6*	nt	nt	nt	nt	nt
Nc1c(C(=O)CSc2nc3ccccc3o2)c(=O)[nH]c(=O)n1C1CC1	-0.2	nt	nt	nt	nt	nt
